Experimental data collected from several papers.

O=c1[nH]cc(F)c(=O)[nH]1
IC50 (NRK-52E; cell growth or viability, MTT; 24 h): 46700 nM

Cc1cccc2c(C(c3ccc(/C=C/C(=O)O)s3)c3c[nH]c4c(C)cccc34)c[nH]c12
inhibition (KG-1; cell growth or viability; 5 µM, 48 h): 1%

CC(=O)NCN1N=C(C)C(=NNn2c(-c3ccccc3)nc3ccccc3c2=O)C1=O
MIC (Staphylococcus; microbial growth, broth dilution; 24 h): 120 µM

O=C(O)C(c1c[nH]c2ccccc12)c1c[nH]c2ccccc12
inhibition (KG-1; cell growth or viability; 20 µM, 48 h): 23%

C[C@@H]1[C@H](O)[C@@H](C)/C=C/C=C/C=C/C=C/C=C/C=C/C=C/[C@H](O[C@@H]2O[C@H](C)[C@@H](O)[C@H](N)[C@@H]2O)C[C@@H]2O[C@](O)(C[C@@H](O)C[C@@H](O)[C@H](O)CC[C@@H](O)C[C@@H](O)CC(=O)O[C@H]1C)C[C@H](O)[C@H]2C(=O)O
IC50 (Leishmania panamensis; parasite growth; 24 h, promastigote): 100 nM

COc1ccc(-c2c(-c3ccc(C#N)c(F)c3)nc(N3CCC(N)CC3)n(C)c2=O)cc1F
EC50 (MOLM-13; cell growth or viability, resazurin; 96 h): 0.96 nM

O=C1NN=C(N=Cc2ccccc2O)C1=NNn1c(-c2ccccc2)nc2ccccc2c1=O
MIC (Staphylococcus; microbial growth, broth dilution; 24 h): 111 µM

Clc1ccccc1C(c1ccccc1)(c1ccccc1)n1ccnc1
inhibition zone (Aspergillus flavus; microbial growth, disc diffusion; 20000 µg/mL): 24 mm

OC(CN1CCOCC1)(Cn1cncn1)c1ccc(F)cc1F (stereo not shown)
MIC (Aspergillus flavus; microbial growth, broth dilution; 48 h): 7.8 µg/mL

COc1ccc(-c2ccc(-c3ccc(C(=N)N)nc3)s2)cc1
GI50 (Malme-3M; cell growth or viability, SRB): 1840 nM
